Laboratory results from ChEMBL document CHEMBL1126061, “Cyclic RGD peptide analogues as antiplatelet antithrombotics” (J Med Chem, 1992).
pIC50: −log10 of the molar value. *1 amine or outer side, *2 acyl side, *3 side chain or, on linkers, in order; H or OH if unused. Where a SMILES comes first, the peptide text is derived from it. Bridges are numbered along the chain shown (N, C = ends). [ ]: non-standard residue; d: D form. Cys(O)(CH2CO) = O=C([C@H](C[S+]([O-])CC(=O)[*:3])N[*:1])[*:2]

How the values were obtained:
Type in all cases: protein-complex assay
[1] = target: T1, Integrin alpha-IIb/beta-3 (Homo sapiens, UniProt P05106+P08514); assay: Inhibition of Fibrinogen receptor
Method in brief: (§1)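 Solid-phase ELISA: human fibrinogen (10 µg/mL) coated, BSA-blocked; samples plus purified human platelet GPIIbIIIa (40 µg/mL) incubated 1 h at room temperature. Bound receptor detected with anti-GPIIbIIIa antibody AP3 (1 µg/mL, 1 h), then goat anti-mouse HRP (1 h); OPD/H2O2 at pH 5, stopped with H2SO4, absorbance 492-405 nm. IC50 from four-parameter fit; n ≥ 3.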

[2] = target: T1, Integrin alpha-IIb/beta-3; assay: The compound was tested for the inhibition of fibrinogen receptor; method in brief: as §1
[3] = target: T1, Integrin alpha-IIb/beta-3; assay: Inhibition of Fibrinogen binding to Fibrinogen receptor; method in brief: as §1

T1 sequence (P05106 27-788 limits assumed): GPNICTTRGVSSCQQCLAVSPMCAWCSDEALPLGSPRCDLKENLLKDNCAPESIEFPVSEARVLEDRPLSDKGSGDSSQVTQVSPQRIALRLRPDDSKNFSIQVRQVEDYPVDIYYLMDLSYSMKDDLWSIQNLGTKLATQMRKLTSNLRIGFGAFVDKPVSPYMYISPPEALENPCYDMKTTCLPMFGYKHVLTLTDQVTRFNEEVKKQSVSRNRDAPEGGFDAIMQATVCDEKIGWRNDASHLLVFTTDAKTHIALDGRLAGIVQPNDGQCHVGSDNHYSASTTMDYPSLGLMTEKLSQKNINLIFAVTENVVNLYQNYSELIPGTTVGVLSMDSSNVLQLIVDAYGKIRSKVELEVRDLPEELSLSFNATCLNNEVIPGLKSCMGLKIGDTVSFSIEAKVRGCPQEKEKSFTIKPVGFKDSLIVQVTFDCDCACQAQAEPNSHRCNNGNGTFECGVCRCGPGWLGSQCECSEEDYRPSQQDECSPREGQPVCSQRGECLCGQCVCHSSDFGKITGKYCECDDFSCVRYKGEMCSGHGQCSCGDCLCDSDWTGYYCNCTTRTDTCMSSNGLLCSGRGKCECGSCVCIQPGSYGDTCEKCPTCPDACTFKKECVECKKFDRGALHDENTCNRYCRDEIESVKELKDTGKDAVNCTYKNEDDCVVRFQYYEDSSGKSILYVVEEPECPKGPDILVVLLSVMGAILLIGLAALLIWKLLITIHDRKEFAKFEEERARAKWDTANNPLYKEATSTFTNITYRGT
T1 sequence (P08514 32-887 limits assumed): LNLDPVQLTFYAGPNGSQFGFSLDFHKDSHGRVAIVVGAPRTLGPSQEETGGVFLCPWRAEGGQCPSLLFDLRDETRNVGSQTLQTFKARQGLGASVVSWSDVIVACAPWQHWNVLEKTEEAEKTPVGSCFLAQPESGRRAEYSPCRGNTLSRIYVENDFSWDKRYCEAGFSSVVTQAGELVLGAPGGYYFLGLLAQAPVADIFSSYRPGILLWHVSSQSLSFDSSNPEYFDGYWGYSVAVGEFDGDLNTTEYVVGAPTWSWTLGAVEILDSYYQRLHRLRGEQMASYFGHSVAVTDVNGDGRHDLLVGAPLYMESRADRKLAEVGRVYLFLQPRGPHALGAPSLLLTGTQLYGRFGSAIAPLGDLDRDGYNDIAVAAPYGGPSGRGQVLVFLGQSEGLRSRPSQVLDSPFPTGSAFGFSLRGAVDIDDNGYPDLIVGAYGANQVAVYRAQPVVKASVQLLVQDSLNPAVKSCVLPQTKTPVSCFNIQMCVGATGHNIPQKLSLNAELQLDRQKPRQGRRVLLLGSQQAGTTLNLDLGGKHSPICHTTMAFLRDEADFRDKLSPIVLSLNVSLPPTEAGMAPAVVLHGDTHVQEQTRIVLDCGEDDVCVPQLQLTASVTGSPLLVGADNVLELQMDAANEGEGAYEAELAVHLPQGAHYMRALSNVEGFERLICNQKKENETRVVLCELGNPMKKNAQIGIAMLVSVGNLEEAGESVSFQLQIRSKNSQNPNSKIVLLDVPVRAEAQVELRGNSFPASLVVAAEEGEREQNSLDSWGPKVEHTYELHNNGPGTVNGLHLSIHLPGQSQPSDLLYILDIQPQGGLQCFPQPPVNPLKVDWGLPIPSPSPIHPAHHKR
T1 sequence (P08514 891-1039 limits assumed): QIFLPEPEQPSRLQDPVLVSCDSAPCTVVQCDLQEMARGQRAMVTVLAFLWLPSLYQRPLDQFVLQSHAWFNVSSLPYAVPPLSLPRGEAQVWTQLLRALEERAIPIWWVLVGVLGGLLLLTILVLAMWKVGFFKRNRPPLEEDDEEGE

| Compound | pIC50 [1] | pIC50 [2] | pIC50 [3] |
| --- | --- | --- | --- |
| N=C(N)NCCC[C@H](N)C(=O)NCC(=O)N[C@@H](CC(=O)O)C(=O)N[C@@H](Cc1ccccc1)C(=O)O (H-RGDF-OH) | 7.51 |  |  |
| CC(C)C[C@@H]1NC(=O)C[S+]([O-])C[C@@H](C(=O)O)NC(=O)[C@H](CC(=O)O)NC(=O)CNC(=O)[C@H](CCCN=C(N)N)NC1=O (some centres not stated) (LRGD[Cys(O)(CH2CO)]-OH; lactam N-5) |  | 8.41 | 7.60 |
| N=C(N)NCCC[C@@H]1NC(=O)[C@H](CO)NC(=O)C[S+]([O-])C[C@@H](C(=O)O)NC(=O)[C@H](CC(=O)O)NC(=O)CNC1=O (some centres not stated) (SRGD[Cys(O)(CH2CO)]-OH; lactam N-5) |  | 8.10 | 7.30 |
| CC(C)[C@@H]1NC(=O)C[S+]([O-])C[C@@H](C(=O)O)NC(=O)[C@H](CC(=O)O)NC(=O)CNC(=O)[C@H](CCCNC(=N)N)NC1=O (some centres not stated) (VRGD[Cys(O)(CH2CO)]-OH; lactam N-5) |  | 8.54 | 8.35 |
